Non-standard residues stand in square brackets, D forms with d. Residues, ends and D or L forms follow the SMILES beside them. Nva = CCC[C@H](N)C(=O)O
Columns and labels:
[1] = target: T1, Neuropeptide Y receptor type 2 (Homo sapiens, UniProt P49146); assay: Agonist activity at human NPY2 receptor in CHO cells by inhibition of forskolin-stimulated cAMP synthesis; assay type: functional, cell-based
T1 sequence (P49146 whole entry): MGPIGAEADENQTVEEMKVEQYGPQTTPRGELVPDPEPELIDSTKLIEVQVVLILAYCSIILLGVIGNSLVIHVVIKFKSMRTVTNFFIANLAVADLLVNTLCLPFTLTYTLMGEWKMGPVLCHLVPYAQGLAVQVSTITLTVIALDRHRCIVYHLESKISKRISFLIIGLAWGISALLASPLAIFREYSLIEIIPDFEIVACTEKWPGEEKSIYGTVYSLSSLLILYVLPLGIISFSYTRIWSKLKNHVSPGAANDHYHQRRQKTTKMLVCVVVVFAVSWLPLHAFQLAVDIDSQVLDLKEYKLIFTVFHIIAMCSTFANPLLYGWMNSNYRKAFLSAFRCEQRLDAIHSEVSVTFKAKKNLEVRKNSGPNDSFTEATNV
How it was run: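 Whole-cell cAMP: Y1 in HEK293 cells; Y2, Y4 and Y5 in CHO cells; 30,000 cells/well grown 48 h. Cells preincubated 20 min at 37 °C in HBSS with 10 mM HEPES pH 7.4, 0.2% BSA, 4 mM MgCl2 and 1 mM IBMX. Then 10 min at 37 °C with forskolin (2.5 µM CHO; 5.0 µM HEK293) plus graded peptide. Ethanol lysis, 125I-cAMP flashplate readout. Triplicate points, ≥3 repeats, nonlinear regression.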

[2] = target: T2, Neuropeptide Y receptor type 4 (Homo sapiens, UniProt P50391); assay: Displacement of [125I]hPP from human NPY4 receptor expressed in CHO cells; assay type: cell-based
T2 sequence (P50391 whole entry): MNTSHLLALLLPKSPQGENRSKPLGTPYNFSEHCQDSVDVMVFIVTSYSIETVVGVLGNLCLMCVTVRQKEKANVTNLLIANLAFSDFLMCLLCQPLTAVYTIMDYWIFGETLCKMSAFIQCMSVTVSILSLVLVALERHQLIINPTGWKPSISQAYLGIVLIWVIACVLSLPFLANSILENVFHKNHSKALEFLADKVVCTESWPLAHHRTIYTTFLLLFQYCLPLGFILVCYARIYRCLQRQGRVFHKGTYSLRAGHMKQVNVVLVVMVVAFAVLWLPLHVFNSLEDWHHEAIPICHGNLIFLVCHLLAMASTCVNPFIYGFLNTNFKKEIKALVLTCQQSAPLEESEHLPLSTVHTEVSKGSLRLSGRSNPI
How it was run: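 Y4 binding used membranes from CHO cells stably expressing cloned human Y4, with 125I-PP as radioligand. Competing peptides were tested over a range of concentrations in 50 mM HEPES pH 7.3, 0.1% BSA, 2.5 mM CaCl2 and 1 mM MgCl2 for 90 min at room temperature. Separation was by filtration and γ-counting. Nonspecific binding was taken with 1 µM PP. Duplicate points, three experiments, nonlinear regression.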

[3] = target: T3, Neuropeptide Y receptor type 1 (Homo sapiens, UniProt P25929); assay: Displacement of […] from human NPY1 receptor expressed in CHO cells; assay type: cell-based
T3 sequence (P25929 whole entry): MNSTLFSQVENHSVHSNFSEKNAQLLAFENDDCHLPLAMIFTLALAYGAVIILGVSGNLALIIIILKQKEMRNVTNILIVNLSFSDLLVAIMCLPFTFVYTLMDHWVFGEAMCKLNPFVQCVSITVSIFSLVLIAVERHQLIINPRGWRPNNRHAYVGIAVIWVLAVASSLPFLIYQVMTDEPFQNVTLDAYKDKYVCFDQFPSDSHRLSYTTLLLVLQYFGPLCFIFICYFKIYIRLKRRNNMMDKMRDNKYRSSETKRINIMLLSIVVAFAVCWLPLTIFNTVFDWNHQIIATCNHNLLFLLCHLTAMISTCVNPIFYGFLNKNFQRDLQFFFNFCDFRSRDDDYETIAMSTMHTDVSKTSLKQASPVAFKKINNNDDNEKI
How it was run: (§1)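 Competition binding on membranes (5-10 µg protein) from CHO cells stably expressing human Y1, Y2 or rat-human hybrid Y5 receptors. Radioligand 0.2 nM 125I-PYY, incubated with a range of peptide concentrations in 50 mM HEPES pH 7.3, 0.1% BSA, 2.5 mM CaCl2 and 1 mM MgCl2 for 90 min at room temperature. Bound ligand separated on PEI-treated glass fibre filters, washed with PBS and γ-counted. 1 µM NPY defined nonspecific binding. Duplicate points, three experiments, nonlinear regression.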

[4] = target: T1, Neuropeptide Y receptor type 2; assay: Displacement of […] from human NPY2 receptor expressed in CHO cells; assay type: cell-based; how it was run: as §1
[5] = Displacement of […] from rat-human hybrid NPY5 receptor expressed in CHO cells; assay type: cell-based; how it was run: as §1
Homo sapiens [6] = species on record: Homo sapiens; assay: Selectivity for human NPY4 over NPY1 receptor
Homo sapiens [7] = species on record: Homo sapiens; assay: Selectivity for human NPY4 over NPY2 receptor
[8] = Selectivity for human NPY4 over rat-human hybrid NPY5 receptor
[9] = target: T2, Neuropeptide Y receptor type 4; assay: Agonist activity at human NPY4 receptor in CHO cells by inhibition of forskolin-stimulated cAMP synthesis

CCC[C@H](NC(=O)[C@H](CCCN=C(N)N)NC(=O)[C@H](Cc1c[nH]c2ccccc12)NC(=O)[C@H](Cc1ccc(O)cc1)NC(=O)[C@H](CCCN=C(N)N)NC(=O)[C@H](CCC)NC(=O)[C@H](CCCN=C(N)N)NC(=O)[C@H](Cc1c[nH]c2ccccc12)NC(=O)[C@H](Cc1ccc(O)cc1)NC(=O)[C@H](CCCN=C(N)N)NC(=O)[C@H](CCC)NC(=O)[C@H](CCCN=C(N)N)NC(=O)[C@@H](N)Cc1c[nH]c2ccccc12)C(=O)N[C@@H](CCCN=C(N)N)C(=O)N[C@@H](Cc1ccc(O)cc1)C(N)=O (H-WR[Nva]RYWR[Nva]RYWR[Nva]RY-NH2)
EC50 [1]: 1180 nM
Ki [2]: 3.9 nM
Ki [3]: 30 nM
Ki [4]: 50 nM
Ki [5]: 160 nM
Selectivity ratio (Homo sapiens [6]): 10
Selectivity ratio (Homo sapiens [7]): 14
Selectivity ratio [8]: 40
EC50 [9]: 230 nM

Reference: ChEMBL document CHEMBL1146122, “Neuropeptide Y (NPY) Y4 receptor selective agonists based on NPY(32-36): development of an anorectic Y4 receptor selective agonist with picomolar affinity” (J Med Chem, 2006)
